Assay results taken from ChEMBL document CHEMBL1154300, “Monoterpenoid indole alkaloids from Alstonia yunnanensis” (J Nat Prod, 2009).

Tests used:
PANC-1 = experiment: Cytotoxicity against human PANC1 cells after 48 hrs by MTT assay; assay type: functional, cell-based; details: PANC-1, 48 h
[1] = biological target: T1, Polyunsaturated fatty acid 5-lipoxygenase (Homo sapiens) (UniProt P09917); experiment: Inhibition of 5-LOX at 100 uM after 5 mins
T1 sequence (whole entry): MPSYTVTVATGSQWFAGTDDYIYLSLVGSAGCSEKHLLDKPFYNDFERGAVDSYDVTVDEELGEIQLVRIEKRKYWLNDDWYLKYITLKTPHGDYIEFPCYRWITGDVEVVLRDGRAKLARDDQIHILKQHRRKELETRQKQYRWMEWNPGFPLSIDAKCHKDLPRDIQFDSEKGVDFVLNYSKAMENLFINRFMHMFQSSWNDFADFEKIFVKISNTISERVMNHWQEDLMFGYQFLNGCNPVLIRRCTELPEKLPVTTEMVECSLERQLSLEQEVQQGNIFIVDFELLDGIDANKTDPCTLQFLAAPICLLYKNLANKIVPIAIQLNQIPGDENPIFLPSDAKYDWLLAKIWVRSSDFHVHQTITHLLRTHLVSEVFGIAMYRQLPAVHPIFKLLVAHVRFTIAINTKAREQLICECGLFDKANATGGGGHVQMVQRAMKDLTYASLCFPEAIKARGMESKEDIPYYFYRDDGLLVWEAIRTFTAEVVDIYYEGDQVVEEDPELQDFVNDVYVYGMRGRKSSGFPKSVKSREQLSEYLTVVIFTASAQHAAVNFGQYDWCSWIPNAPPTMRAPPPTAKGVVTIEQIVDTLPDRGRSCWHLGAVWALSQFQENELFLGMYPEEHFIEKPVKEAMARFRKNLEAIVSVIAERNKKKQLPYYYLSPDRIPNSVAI
In short: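 Tested in an anti-inflammatory panel against Cox-1, Cox-2 and 5-Lox.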

HL-60 = experiment: Cytotoxicity against human HL60 cells after 48 hrs by MTT assay; assay type: functional, cell-based; details: HL-60, 48 h
[2] = biological target: Prostaglandin G/H synthase 1 (Homo sapiens) (UniProt P23219); details: at 100 µM
Chain of Prostaglandin G/H synthase 1 (Homo sapiens) (P23219 whole entry): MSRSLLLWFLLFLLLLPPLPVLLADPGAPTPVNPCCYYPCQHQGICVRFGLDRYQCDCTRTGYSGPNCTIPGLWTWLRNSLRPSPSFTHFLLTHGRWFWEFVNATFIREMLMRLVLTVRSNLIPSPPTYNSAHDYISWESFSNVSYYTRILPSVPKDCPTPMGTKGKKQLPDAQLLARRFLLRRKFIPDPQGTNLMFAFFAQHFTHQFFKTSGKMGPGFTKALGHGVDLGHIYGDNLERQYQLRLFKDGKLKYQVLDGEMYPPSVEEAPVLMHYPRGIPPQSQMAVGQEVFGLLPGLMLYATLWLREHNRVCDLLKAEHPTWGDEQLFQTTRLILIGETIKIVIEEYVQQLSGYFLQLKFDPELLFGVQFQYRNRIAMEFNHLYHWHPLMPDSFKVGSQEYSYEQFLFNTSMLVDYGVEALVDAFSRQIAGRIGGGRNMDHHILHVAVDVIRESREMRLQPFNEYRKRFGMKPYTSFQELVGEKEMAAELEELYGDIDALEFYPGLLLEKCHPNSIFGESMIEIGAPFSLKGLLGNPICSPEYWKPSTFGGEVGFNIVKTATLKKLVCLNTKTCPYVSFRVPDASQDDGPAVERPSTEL

Row | SMILES | IC50 (PANC-1) | inhibition [1] | IC50 (HL-60) | inhibition [2]
1 | CC(=O)OC1C2C3C[C@H]4C5=[N+](C)c6ccccc6[C@]51C[C@@H]2[N+]4([O-])[C@@H](C)[C@@H]3C(=O)[O-] (some centres not stated) | > 40 µM | < 0% | > 40 µM | 45%
2 | CO[C@@H]1O[C@@H](O)[C@@H]2C3C[C@H]4c5[nH]c6ccccc6c5C[C@@H]2N4[C@@H](C)[C@H]31 [ALSTOYUNINE A] | > 40 µM | 38.4% | > 40 µM | 27.8%
3 | CO[C@@H]1O[C@@H](O)[C@H]2C3C[C@H]4c5[nH]c6ccccc6c5C[C@@H]([C@@H]31)N4[C@H]2C [ALSTOYUNINE B] | > 40 µM | 33.5% | > 40 µM | 26.8%
4 | CC(=O)OC1C2C3C[C@H]4C5=[N+]([O-])c6ccccc6[C@]51C[C@@H]2[N+]4([O-])[C@@H](C)[C@@H]3C(=O)O (some centres not stated) [ALSTOYUNINE D] | > 40 µM | < 0% | > 40 µM | 39.3%
5 | C/C=C1/C[N+]2([O-])[C@H]3CC1C1C(OC(C)=O)[C@@]4(C[C@@H]12)C3=Nc1ccccc14 (some centres not stated) [ALSTOYUNINE E] | > 40 µM | 77.2% | > 40 µM | 41.8%
6 | COC(C)[C@H]1C2C[C@H]3C4=Nc5ccccc5[C@]45C[C@@H](C2C5OC(C)=O)N3[C@@H]1O (some centres not stated) [ALSTOYUNINE F] | 21.7 µM | 61.8% | 3.89 µM | 39.8%
7 | CC[C@@]12CC(C(=O)OC)=C3Nc4cc(OC)ccc4[C@@]34CCN(C(=O)[C@@H]3O[C@@H]31)[C@@H]24 [ALSTOYUNINE G] | > 40 µM | < 0% | > 40 µM | 37.2%
8 | CC[C@@]12CC(C(=O)OC)=C3Nc4cc(OC)ccc4[C@@]34CCN(C[C@@H](Cl)[C@@H]1O)[C@@H]24 [ALSTOYUNINE H] | > 40 µM | 0.84% | > 40 µM | < 0%
